Screens deposited in PubChem BioAssay by Sanford-Burnham Center for Chemical Genomics.
Only some compounds are listed: those with a hit (about 1.8% of all), similar ones and a draw of the others.
DNMT1 inh: inhibitors of human DNMT1 | DNMT1 molecular beacon, Hinp1I cleavage, fluorescence | AID 588458 | inhibition (reported as % activation of signal), % at 10 µM | 0.83% of 360,000 active | P26358; in the data active = inhibition above about 50%
LMPTP block: blocks human LMPTP phosphatase; P24666; AID 651560; inhibition, % at 20 µM; recombinant LMPTP-A, OMFP fluorogenic substrate, fluorescence intensity; 0.22% of 360,000 active;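 active = compounds that cut the enzyme signal by at least half of the control window in the single-dose screen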
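Assay system: LMPTP-A phosphatase enzyme | Input: 0.625 nM enzyme | Also added: Fluorogenic phosphatase substrate OMFP at 400 µM final | Compound dosing: One test concentration per compound, 20 µM, with 3% DMSO overall | Schedule: 50 min enzyme reaction at room temperature, protected from light | Signal: Fluorescence intensity | Benchmarks: no-enzyme and uninhibited controls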
Scp1 inh: Scp-1 (human) phosphatase inhibition. 0.88% of 340,000 active. inhibition, % at 20 µM. Recombinant Scp1, phosphopeptide, malachite green phosphate absorbance;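 active = inhibition above about 50% at 20 µM, limit read from the data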
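Material: truncated SCP-1 phosphatase (76-261aa) / Buffer or medium: 50 mM Tris acetate pH 5.5, 0.005% Tween-20, 10 mM MgCl2 / Compound dosing: one concentration, 20 µM, with 1.0% DMSO / Incubation: 45 min room-temperature reaction, 5 min colour, 30 min stabiliser / Detection: colorimetric free-phosphate detection, absorbance 630 nm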
SUMO1-SIM PPI: SUMO1-SIM interaction modulation; P63165; SUMO1 binding to a labelled peptide, TR-FRET, 1 h; inhibition, % at 20 µM; 0.33% of 360,000 active; in the data active = inhibition above about 37%
HKDC1 inh: inhibitors of human hexokinase HKDC1. Q2TB90. recombinant HKDC1, G6PDH/diaphorase resazurin coupled fluorescence. inhibition, % at 20 µM. 0.16% of 340,000 active;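 active = inhibition above about 35% when tested at 20 µM, limit read from the data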
Target sequence (Q2TB90 whole entry, looked up): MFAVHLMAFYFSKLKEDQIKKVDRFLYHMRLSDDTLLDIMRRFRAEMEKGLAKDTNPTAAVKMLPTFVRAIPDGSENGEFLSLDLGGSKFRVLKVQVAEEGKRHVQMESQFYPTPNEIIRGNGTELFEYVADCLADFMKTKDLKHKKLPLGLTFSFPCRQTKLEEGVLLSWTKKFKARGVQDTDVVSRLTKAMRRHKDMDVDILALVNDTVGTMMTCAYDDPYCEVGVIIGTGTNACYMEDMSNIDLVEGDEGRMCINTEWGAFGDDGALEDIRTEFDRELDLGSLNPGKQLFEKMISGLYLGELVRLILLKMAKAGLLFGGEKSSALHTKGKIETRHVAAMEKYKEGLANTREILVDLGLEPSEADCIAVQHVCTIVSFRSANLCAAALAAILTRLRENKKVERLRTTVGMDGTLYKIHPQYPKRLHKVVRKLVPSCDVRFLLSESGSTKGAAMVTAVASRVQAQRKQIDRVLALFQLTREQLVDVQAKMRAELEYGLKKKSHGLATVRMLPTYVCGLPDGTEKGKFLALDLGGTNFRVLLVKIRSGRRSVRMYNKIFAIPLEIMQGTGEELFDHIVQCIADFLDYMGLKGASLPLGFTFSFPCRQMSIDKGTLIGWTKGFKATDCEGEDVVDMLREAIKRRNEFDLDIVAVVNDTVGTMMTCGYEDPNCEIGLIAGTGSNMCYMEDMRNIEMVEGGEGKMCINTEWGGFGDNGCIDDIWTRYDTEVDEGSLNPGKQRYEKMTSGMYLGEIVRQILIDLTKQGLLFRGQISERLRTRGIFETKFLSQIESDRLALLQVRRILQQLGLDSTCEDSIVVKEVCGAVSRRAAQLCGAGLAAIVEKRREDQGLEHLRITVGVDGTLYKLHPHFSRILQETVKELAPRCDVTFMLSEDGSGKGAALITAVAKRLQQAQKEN
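Assay system: in-house recombinant HK5 (HKDC1) enzyme. Input: HKDC1 at 5 µg/mL. Medium: Tris pH 8.0 buffer with MgCl2, Tween-20, BSA, BME. Dosing: single 20 µM dose. Schedule: 90 min reaction incubation at room temperature, dark. Signal: resazurin-to-resorufin fluorescence via G6PDH and diaphorase coupling, 525/613 nm. Controls: DMSO-enzyme wells negative, buffer-substituted wells positive.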
STEP inh: STEP (human) phosphatase inhibition; P54829; recombinant STEP, OMFP fluorogenic substrate, fluorescence; inhibition, % at 20 µM; 0.25% of 360,000 active;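 active = inhibition at 20 µM, scaled per plate between control wells, above about 37%, limit read from the data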
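medium = Bis-Tris buffer pH 6.0, 2.5 mM DTT, 0.005% Tween 20 | test system = STEP (striatal-enriched tyrosine phosphatase) enzyme, cell-free | measure = normalized % inhibition | compound dosing = 20 µM, 1% DMSO | also added = 25 µM OMFP | schedule = reaction 20 min, ambient temperature | measured by = fluorescence read at 480 nm ex / 540 nm em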
Scp1 confirm: Scp-1 (human) inhibition, single-dose confirmed; shares compounds with Scp1 inh; recombinant SCP-1 catalytic domain, phosphate release, malachite green absorbance; inhibition, % at 20 µM; AID 540281; 61% of 2,500 active
Scp-1 MG ctr: colorimetric interference in Scp-1 counter-screen; shares compounds with Scp1 inh; Colorimetric interference counterscreen, malachite green absorbance 630 nm; apparent inhibition (interference), % at 20 µM; 2,500 tested, under 10 active;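 also: compounds added after enzyme reaction finished so only phosphate colour detection is probed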
Scp1 DSF: validation of human Scp-1 inhibitors by thermal shift binding; 25% of 1,500 active; Recombinant SCP1, Sypro Orange thermal shift Tm; shares compounds with Scp1 inh; AID 540329; thermal shift relative to vanadate control, % at 40 µM;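 active = substances whose mean melting-temperature shift, as a percentage of the reference inhibitor's shift, reaches about 5.3%, limit read from the data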
Each line names hits and unclear results; the compound was inactive in the other large screens (follow-up assays come after a bar, where shown).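 The calls were made as follows, unless noted: active = inhibition of at least 30% at 20 µM; inactive = the rest.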

CCCc1ccc2oc(C(=O)N3CCC(COC)C3)c(C)c2c1 (stereo not drawn)	Scp1 inh 69.1 | Scp1 confirm inactive | Scp-1 MG ctr inactive
CCN(c1ccccc1)S(=O)(=O)c1ccc2[nH]cc(C(=O)N3CCOCC3)c(=O)c2c1	Scp1 inh 51.8 | Scp1 confirm 40.0 | Scp-1 MG ctr inactive | Scp1 DSF inactive
COCCNC(=O)C(c1ccc(F)cc1)N(CCOC)C(=O)CCC(=O)Nc1ccccn1 (stereo not drawn)	none
CCOc1ccc(NC(=O)c2cc3cc4ccc(OC)cc4nc3o2)cc1	Scp1 inh 55 | Scp1 confirm 41 | Scp-1 MG ctr inactive | Scp1 DSF inactive
O=c1[nH]c2ccccc2nc1C(Nc1ccccc1)c1ccccc1 (stereo not drawn)	none
CCOC(=O)C(C(=O)Nc1ccccn1)C1CCCCC1 (stereo not drawn)	Scp1 inh 50 | Scp1 confirm 77 | Scp-1 MG ctr inactive | Scp1 DSF inactive
C#CCNC(=O)C[C@@H]1C[C@@]2(C(=O)OC)CCCCC=C2N(Cc2cccc3ccccc23)C1=O	none (no result: DNMT1 inh, Scp1 inh, HKDC1 inh, STEP inh)
Cc1ccc(-c2csc3nnc(SCC(=O)Nc4nsc(-c5ccccc5)n4)n23)cc1	none
CCCCCCCC[n+]1cccc(C(=O)N(CC)CC)c1	none
CNc1ccccc1C(=O)OCC(=O)N1CCN(c2ccc(OC)cc2)CC1	Scp1 inh 66.4 | Scp1 confirm inactive | Scp-1 MG ctr inactive
Cc1cc(C)n2cc(CSCc3ccccc3)nc2n1	none
COc1ccc(/C=C(\NC(=O)c2ccccc2)C(=O)OC[C@@H]2CCC[N+]3(C)CCCCC23)cc1OC (stereo partly drawn)	Scp1 inh 102.1 | Scp1 confirm 89.2 | Scp-1 MG ctr inactive | Scp1 DSF inactive
O=C(O)c1cc(S(=O)(=O)NC(Cc2c[nH]c3ccccc23)C(=O)O)ccc1Cl (stereo not drawn)	none
CCOC(=O)[C@]12CCC=C1N(Cc1cccc3ccccc13)C(=O)[C@H](CC(=O)NCc1ccc(C)o1)C2	none (no result: DNMT1 inh, Scp1 inh, HKDC1 inh, STEP inh)
O=C(CSc1nnc2scc(-c3ccccc3)n12)Nc1nsc(-c2ccccc2)n1	Scp1 inh 71.3 | Scp1 confirm 73.9 | Scp-1 MG ctr inactive | Scp1 DSF inactive
O=C(Nc1nnc(-c2ccc(Cl)s2)o1)C1CC1	Scp1 inh 57 | Scp1 confirm inactive | Scp-1 MG ctr inactive
O=C1CCC(O)CCN1CCSc1ccccc1 (stereo not drawn)	none
COc1ccc(C(CNC(=O)COc2ccccc2C)N2CCCCC2)cc1 (stereo not drawn)	none
O=C(N/N=C/c1cccc(Br)c1)c1ccc(Br)cc1	LMPTP block 60, Scp1 inh 104 | Scp1 confirm 76 | Scp-1 MG ctr inactive | Scp1 DSF inactive
C/C=C/c1cccc(-c2nc(C(=O)N3CCN(C)CC3)cc3c2[C@@H](CCO)N(C(=O)NC(C)C)C3)c1	none (no result: DNMT1 inh, Scp1 inh, HKDC1 inh, STEP inh)
Cc1cc(C(=O)N/N=C/c2ccc(-c3ccccc3Cl)o2)n[nH]1	Scp1 inh 60.0 | Scp1 confirm 57.6 | Scp-1 MG ctr inactive | Scp1 DSF inactive
COc1ccccc1CN1CC(C(=O)NCc2cc(C(C)C)no2)CCC1=O (stereo not drawn)	Scp1 inh 69.8 | Scp1 confirm inactive | Scp-1 MG ctr inactive
O=C(COc1ccc2c(-c3ccccc3)cc(=O)oc2c1)N[C@H](Cc1c[nH]c2ccccc12)C(=O)O	none
Cc1ccc(CNC(=O)c2cc(=O)c3cc(C)ccc3o2)cc1	Scp1 inh 61 | Scp1 confirm inactive | Scp-1 MG ctr inactive
COCCN1C(=O)c2oc3ccccc3c(=O)c2C1c1ccc(OC)c(OC)c1 (stereo not drawn)	Scp1 inh 60.0 | Scp1 confirm 43.7 | Scp-1 MG ctr inactive | Scp1 DSF inactive
COc1cc(NS(=O)(=O)c2ccc(NC(=S)NC(=O)/C=C/c3ccc(OC)c(OC)c3)cc2)ncn1	none
Cc1ccc(OCC(=O)N(C)CC(=O)NCc2ccco2)c(Br)c1	Scp1 inh 70 | Scp1 confirm 75 | Scp-1 MG ctr inactive | Scp1 DSF inactive
COc1ccc(CCNC(=O)c2ccc3c(=O)n(Cc4ccco4)c(=S)[nH]c3c2)cc1OC	Scp1 inh 58.2 | Scp1 confirm inactive | Scp-1 MG ctr inactive
NC1=C(c2ccc([N+](=O)[O-])cc2)C(=O)CO1	none
O=C(CCCN1C(=O)/C(=C\c2ccccc2)SC1=S)Nc1ccc(C(=O)O)cc1	none
COc1ccc(NS(=O)(=O)c2cccc(C(=O)NN=Cc3cc(Br)c(O)c(Br)c3)c2)cc1	none
O=C(NS(=O)(=O)c1ccccc1)c1cccc(Br)c1	Scp1 inh 62 | Scp1 confirm inactive | Scp-1 MG ctr inactive
O=C(O)c1ccc(CSc2nc3ccc(NC(=O)c4ccccc4C(=O)O)cc3s2)cc1	Scp1 inh 57.6 | Scp1 confirm 43.1 | Scp-1 MG ctr inactive | Scp1 DSF inactive
Cc1cc(C)n(CCC(=O)N/N=C/c2ccccc2O)n1	none
CCc1cccc(C)c1NC(=O)CNCc1ccccc1	none
Cc1ccc(NC(=O)COC(=O)C2CCC(=O)N2)c(S(=O)(=O)N2CCOCC2)c1 (stereo not drawn)	none | Scp1 confirm inactive | Scp-1 MG ctr inactive
Cc1ccc(S(=O)(=O)N2CCN(C(=O)COC(=O)CCOc3ccccc3C)CC2)c(C)c1	Scp1 inh 66 | Scp1 confirm 86 | Scp-1 MG ctr inactive | Scp1 DSF inactive
O=C(O)C1CC=CCC1C(=O)N1CCc2ccccc21 (stereo not drawn)	Scp1 inh 52.4 | Scp1 confirm 49.2 | Scp-1 MG ctr inactive | Scp1 DSF inactive
COc1ccc(/C=C/C(=O)OCC(=O)NCc2ccco2)cc1OC	Scp1 inh 52 | Scp1 confirm 59 | Scp-1 MG ctr inactive | Scp1 DSF inactive
O=C(CCC(=O)Nc1cccc(Cl)c1)N/N=C/c1cc([N+](=O)[O-])ccc1O	none
O=C(NCc1ccco1)c1cc2cc3ccc(Cl)cc3nc2o1	none
CC(=O)Nc1ccc(/C(C)=N/NC(=O)c2ccc(COc3ccccc3Cl)o2)cc1	Scp1 inh 104 | Scp1 confirm 65 | Scp-1 MG ctr inactive | Scp1 DSF inactive
CCC(=O)c1ccc(OCC(=O)Nc2cc(S(=O)(=O)N3CCCCC3)ccc2N2CCN(CC)CC2)cc1	Scp1 inh 106.4 | Scp1 confirm inactive | Scp-1 MG ctr inactive
COc1cc2nc(NC(=O)c3ccco3)sc(=O)c2cc1OC	Scp1 inh 51 | Scp1 confirm 43 | Scp-1 MG ctr inactive | Scp1 DSF inactive
